# Source: publication PMC3101112 (Cancer Management and Research, 2011)
# Experiments:
# cKIT = cKIT (Homo sapiens, UniProt P10721); experiment: Biochemical inhibition profile, cKIT; conditions: read-out: Biochemical Inhibition Profile IC50, cKIT
# RAF = experiment: Biochemical inhibition profile, RAF; set-up: species or system Human; conditions: read-out: Biochemical Inhibition Profile IC50, RAF
# AML blasts = experiment: Antileukemia response assessment in patients; format: in vivo, human
# In short: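 Response was judged by WHO criteria on bone marrow aspirates taken at baseline and after four weeks of daily oral dosing (two weeks after amendment). Peripheral blast counts were taken daily during the multidose visit. A sustained fall in peripheral blast counts lasting longer than four weeks also counted as a pharmacodynamic response.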
# [1] = system: human ether-à-go-go-related gene (hERG); conditions: read-out: hERG IC50; ref data on file, Eli Lilly and Company; cited from earlier work
# [2] = system: pERK T202Y204 in HUVEC (with BSA); experiment: Cell-based target inhibition assay, HUVEC, VEGF, pERK with BSA; set-up: species or system human; conditions: read-out: Cell-Based Target Inhibition Assays IC50, pERK T202Y204 (with BSA), activator VEGF, with BSA
# EPHA7 = EPHA7 (Homo sapiens, UniProt Q15375); experiment: Biochemical inhibition profile, EPHA7; conditions: read-out: Biochemical Inhibition Profile IC50, EPHA7
# MV4-11 = experiment: cells; format: cell-based; conditions: read-out: Cell-Based Antiproliferation Assay IC50; MV4-11; constitutively active (FLT3 ITD Mutation D835)
# RET = RET (Homo sapiens, UniProt P07949); experiment: Biochemical inhibition profile, RET; conditions: read-out: Biochemical Inhibition Profile IC50, RET
# p70S6K = p70S6K (Homo sapiens, UniProt P23443); experiment: Biochemical inhibition profile, p70S6K; conditions: at 20 μM
# VEGF-R1 = VEGF-R1 (Homo sapiens, UniProt P17948); experiment: Biochemical inhibition profile, VEGF-R1; conditions: read-out: Biochemical Inhibition Profile IC50, VEGF-R1
# TIE2 = TIE2 (Homo sapiens, UniProt Q02763); experiment: Cell-based target inhibition assay, CHO - Clone113, pTIE2; conditions: read-out: Cell-Based Target Inhibition Assays IC50, pTIE2 pY99, stable over-expression of TIE2
# EPHA4 = EPHA4 (Homo sapiens, UniProt P54764); experiment: Biochemical inhibition profile, EPHA4; conditions: read-out: Biochemical Inhibition Profile IC50, EPHA4
# EPHA5 = EPHA5 (Homo sapiens, UniProt P54756); experiment: Biochemical inhibition profile, EPHA5; conditions: read-out: Biochemical Inhibition Profile IC50, EPHA5
# PDGF-Rb = PDGF-Rb (Homo sapiens, UniProt P09619); experiment: Biochemical inhibition profile, PDGF-Rb; conditions: read-out: Biochemical Inhibition Profile IC50, PDGF-Rb
# EPHA2 = EPHA2 (Homo sapiens, UniProt P29317); experiment: Biochemical inhibition profile, EPHA2; conditions: read-out: Biochemical Inhibition Profile IC50, EPHA2
# VEGF-R3 = VEGF-R3 (Homo sapiens, UniProt P35916); experiment: Biochemical inhibition profile, VEGF-R3; conditions: read-out: Biochemical Inhibition Profile IC50, VEGF-R3
# EPHB1 = EPHB1 (Homo sapiens, UniProt P54762); experiment: Biochemical inhibition profile, EPHB1; conditions: read-out: Biochemical Inhibition Profile IC50, EPHB1
# EPHA8 = EPHA8 (Homo sapiens, UniProt P29322); experiment: Biochemical inhibition profile, EPHA8; conditions: read-out: Biochemical Inhibition Profile IC50, EPHA8
# [3] = system: pFLT3, pcKIT, pS6 in AML blasts; experiment: Flow cytometry of phosphoproteins in AML blasts of patients; format: in vivo, human; conditions: after multiple dosing 50 mg/day; at least three patients (B, C, and E)
# In short: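 Patient blood or marrow samples reached a central lab within 48 h. […] Peripheral CD34+CD11− cells were gated on a 3-laser FACSCanto II. Sampling was predose, day 1, 8, 15 and end of study. Read-out was MEFL.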
# [4] = system: CYP3A4, CYP2D6, and CYP2C9; experiment: Drug-drug interaction cocktail; format: in vivo, human; conditions: AML patients, cocktail before and after multiple doses of 50 mg/day
# In short: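 The probe cocktail was midazolam 0.2 mg (CYP3A4), dextromethorphan 30 mg (CYP2D6) and tolbutamide 500 mg (CYP2C9), given after a two-hour fast. It was dosed ~7 days before the single test-compound dose and again after two or four weeks of daily 50 mg oral test compound. Probe plasma concentration–time profiles were compared before and after treatment.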
# [5] = system: MV4-11 cells containing the FLT3-ITD mutation; conditions: animals; cited from earlier work
# EPHA4, sequence (P54764 20-986): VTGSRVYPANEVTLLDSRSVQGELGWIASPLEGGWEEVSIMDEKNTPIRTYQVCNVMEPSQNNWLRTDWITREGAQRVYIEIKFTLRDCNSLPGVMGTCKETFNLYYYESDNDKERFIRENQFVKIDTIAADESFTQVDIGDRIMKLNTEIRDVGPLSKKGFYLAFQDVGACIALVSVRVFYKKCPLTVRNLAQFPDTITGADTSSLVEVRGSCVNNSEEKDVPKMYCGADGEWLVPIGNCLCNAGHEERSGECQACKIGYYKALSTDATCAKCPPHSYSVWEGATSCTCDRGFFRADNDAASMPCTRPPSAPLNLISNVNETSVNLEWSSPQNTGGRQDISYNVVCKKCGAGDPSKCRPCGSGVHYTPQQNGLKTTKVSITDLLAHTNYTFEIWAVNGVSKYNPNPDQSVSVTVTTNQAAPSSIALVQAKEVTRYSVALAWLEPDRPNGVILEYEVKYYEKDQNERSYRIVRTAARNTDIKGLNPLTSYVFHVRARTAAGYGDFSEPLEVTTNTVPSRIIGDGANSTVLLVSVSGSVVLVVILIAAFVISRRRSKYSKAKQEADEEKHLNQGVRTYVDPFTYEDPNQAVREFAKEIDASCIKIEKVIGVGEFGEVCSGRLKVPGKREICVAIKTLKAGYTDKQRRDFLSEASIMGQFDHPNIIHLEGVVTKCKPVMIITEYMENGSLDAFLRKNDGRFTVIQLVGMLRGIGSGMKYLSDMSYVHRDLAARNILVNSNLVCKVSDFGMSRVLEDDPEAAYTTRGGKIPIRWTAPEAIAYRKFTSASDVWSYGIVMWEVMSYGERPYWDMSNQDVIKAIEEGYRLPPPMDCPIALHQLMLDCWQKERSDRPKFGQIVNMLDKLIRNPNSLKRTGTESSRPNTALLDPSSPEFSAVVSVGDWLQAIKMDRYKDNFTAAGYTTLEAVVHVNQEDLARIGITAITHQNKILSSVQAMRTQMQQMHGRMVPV
# p70S6K, sequence (P23443 whole entry): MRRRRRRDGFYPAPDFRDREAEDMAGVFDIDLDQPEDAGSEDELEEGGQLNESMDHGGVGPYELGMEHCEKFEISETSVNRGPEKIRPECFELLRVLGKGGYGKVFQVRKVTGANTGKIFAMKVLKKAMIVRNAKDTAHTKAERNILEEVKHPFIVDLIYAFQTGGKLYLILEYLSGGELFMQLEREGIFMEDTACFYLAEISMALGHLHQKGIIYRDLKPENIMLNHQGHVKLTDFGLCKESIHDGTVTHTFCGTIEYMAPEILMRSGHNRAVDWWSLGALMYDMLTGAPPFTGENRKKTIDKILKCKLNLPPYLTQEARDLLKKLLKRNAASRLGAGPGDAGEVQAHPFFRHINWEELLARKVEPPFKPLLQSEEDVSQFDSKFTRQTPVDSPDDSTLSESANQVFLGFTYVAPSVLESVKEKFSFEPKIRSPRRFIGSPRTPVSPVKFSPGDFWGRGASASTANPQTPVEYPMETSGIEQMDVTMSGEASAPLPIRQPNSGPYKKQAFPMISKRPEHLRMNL
# VEGF-R3, sequence (P35916 25-1363): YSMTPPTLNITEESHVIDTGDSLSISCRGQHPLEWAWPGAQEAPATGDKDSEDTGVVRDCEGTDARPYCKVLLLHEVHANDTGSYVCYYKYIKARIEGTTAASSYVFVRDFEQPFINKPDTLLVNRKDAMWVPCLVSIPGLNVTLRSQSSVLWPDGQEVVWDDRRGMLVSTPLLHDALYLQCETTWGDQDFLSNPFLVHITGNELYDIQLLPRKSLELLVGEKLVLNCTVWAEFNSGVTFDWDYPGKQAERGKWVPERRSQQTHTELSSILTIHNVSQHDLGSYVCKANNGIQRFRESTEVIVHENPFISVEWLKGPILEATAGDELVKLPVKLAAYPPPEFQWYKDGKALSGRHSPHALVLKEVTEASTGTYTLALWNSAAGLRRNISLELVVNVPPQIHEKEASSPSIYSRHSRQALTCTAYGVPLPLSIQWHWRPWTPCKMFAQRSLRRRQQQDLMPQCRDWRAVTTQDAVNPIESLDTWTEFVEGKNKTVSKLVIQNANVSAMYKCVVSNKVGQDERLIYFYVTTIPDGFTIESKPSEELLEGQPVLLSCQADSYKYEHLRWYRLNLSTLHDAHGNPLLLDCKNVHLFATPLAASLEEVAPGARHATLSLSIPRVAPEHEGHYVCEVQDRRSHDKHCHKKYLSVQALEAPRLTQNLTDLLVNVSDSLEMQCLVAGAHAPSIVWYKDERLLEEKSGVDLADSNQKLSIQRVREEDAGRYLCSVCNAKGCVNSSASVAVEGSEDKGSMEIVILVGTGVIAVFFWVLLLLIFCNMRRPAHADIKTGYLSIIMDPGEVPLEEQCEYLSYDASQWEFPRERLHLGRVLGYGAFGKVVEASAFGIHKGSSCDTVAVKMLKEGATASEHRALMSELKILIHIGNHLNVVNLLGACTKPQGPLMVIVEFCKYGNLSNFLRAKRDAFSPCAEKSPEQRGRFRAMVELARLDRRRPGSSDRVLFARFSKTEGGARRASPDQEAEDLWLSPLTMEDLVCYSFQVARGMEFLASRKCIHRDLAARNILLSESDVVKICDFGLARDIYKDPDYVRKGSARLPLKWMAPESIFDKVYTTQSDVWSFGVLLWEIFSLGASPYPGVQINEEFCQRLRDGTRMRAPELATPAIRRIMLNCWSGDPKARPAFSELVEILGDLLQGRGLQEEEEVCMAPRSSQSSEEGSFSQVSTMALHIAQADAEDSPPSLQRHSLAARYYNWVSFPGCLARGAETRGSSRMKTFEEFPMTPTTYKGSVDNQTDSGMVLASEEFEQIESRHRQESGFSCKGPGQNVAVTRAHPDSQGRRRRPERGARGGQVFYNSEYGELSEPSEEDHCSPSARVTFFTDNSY
# EPHA8, sequence (P29322 28-1005): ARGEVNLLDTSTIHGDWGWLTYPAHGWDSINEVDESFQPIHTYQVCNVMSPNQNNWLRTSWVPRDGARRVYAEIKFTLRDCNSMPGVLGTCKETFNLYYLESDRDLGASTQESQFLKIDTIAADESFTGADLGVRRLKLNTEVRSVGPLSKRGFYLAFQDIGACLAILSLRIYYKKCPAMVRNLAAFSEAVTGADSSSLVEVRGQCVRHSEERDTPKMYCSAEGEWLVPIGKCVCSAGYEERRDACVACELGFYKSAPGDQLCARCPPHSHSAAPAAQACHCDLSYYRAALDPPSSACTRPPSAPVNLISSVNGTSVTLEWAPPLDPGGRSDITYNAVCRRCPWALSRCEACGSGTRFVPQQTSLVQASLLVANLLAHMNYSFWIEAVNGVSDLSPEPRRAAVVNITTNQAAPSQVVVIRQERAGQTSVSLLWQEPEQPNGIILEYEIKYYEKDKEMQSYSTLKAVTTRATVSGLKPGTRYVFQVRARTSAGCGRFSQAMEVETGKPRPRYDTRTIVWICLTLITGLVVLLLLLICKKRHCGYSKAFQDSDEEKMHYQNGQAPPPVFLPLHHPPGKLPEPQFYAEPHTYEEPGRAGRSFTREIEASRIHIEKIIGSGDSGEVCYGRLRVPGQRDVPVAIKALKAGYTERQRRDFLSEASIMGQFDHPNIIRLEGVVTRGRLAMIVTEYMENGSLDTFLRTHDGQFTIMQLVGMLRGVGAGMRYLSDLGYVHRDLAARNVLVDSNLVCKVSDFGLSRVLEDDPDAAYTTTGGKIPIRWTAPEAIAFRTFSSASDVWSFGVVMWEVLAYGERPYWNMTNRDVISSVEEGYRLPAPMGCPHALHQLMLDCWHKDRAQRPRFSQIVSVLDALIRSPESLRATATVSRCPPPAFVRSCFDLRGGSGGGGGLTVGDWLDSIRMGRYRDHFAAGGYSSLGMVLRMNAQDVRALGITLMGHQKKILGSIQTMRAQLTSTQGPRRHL
# TIE2, sequence (Q02763 23-1124): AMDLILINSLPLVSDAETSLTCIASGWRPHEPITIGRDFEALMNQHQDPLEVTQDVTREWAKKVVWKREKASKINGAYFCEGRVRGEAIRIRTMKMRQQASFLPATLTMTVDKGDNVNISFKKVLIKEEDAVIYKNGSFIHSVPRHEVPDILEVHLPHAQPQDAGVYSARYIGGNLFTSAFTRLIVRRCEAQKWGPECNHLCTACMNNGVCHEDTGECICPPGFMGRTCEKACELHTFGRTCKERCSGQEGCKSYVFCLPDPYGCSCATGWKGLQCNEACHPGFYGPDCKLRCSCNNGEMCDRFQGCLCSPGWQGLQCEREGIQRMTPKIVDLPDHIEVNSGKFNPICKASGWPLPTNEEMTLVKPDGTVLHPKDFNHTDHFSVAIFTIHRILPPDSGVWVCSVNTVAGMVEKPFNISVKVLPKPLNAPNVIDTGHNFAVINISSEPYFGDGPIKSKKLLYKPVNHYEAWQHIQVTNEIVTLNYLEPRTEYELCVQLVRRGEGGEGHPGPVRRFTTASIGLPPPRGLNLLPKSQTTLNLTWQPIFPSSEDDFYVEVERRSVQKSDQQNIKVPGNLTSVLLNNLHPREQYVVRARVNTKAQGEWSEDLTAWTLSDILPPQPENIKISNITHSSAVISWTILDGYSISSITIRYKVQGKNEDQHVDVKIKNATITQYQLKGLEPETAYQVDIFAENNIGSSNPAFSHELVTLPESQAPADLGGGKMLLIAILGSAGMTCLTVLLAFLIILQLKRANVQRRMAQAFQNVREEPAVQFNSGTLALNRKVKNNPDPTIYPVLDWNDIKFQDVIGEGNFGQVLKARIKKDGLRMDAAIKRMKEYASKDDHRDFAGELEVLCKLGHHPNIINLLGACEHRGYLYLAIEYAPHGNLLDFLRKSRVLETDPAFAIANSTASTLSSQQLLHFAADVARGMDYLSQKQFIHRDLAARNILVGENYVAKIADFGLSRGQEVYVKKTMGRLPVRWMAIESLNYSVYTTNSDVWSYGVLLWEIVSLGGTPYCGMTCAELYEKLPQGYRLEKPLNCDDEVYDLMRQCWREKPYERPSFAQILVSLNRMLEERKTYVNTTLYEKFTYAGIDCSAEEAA
compound,measurement,setting,value
Cc1cc(-c2ccn3c(-c4ccc(CC(=O)Nc5cccc(C(F)(F)F)c5)c(F)c4)cnc3c2)ccn1 [LY2457546],IC50,cKIT,73.8 nM
same,IC50,RAF,264 nM
same,Antileukemia response,"AML blasts; five treated patients, 50 mg/day",No medically relevant responses
same,Leukocyte and blast cell counts,"AML blasts; one of the five patients (B), through day 10",significant but transient decrease
same,IC50,[1],200 nM
same,IC50,[2],41.4 nM
same,IC50,EPHA7,221 nM
same,IC50,MV4-11,0.339 nM
same,IC50,RET,4.19 nM
same,p70S6K percent inhibition at 20 μM,p70S6K,75.9%
same,IC50,VEGF-R1,30.6 nM
same,IC50,TIE2,166 nM
same,IC50,EPHA4,157 nM
same,IC50,EPHA5,10.7 nM
same,IC50,PDGF-Rb,25.7 nM
same,IC50,EPHA2,37.4 nM
same,IC50,VEGF-R3,34.1 nM
same,IC50,EPHB1,21.4 nM
same,IC50,EPHA8,33.5 nM
same,Expression of pFLT3 and pcKIT,[3],reduced expression
same,"Drug-drug interactions with midazolam, tolbutamide, and dextromethorphan",[4],No consistent drug–drug interactions
same,Potency relative to sunitinib in controlling leukemia growth,[5],10 fold
